Source: PMC5198968 (Cancer Science, 2016)

Tested on: Japanese patients with advanced hepatocellular carcinoma
Experiment: Adverse events
Type: in vivo, human
Method in brief: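 Oral test compound given twice daily, continuously, in 28-day cycles until progression or unacceptable AEs. Group I had mild liver impairment (Child–Pugh 5–6) and group II moderate impairment (Child–Pugh 7 or raised AST/ALT). AEs were recorded over the observation period and graded by CTCAE v3.0. The treated set was every patient receiving at least one dose, and analyses were descriptive.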

[1] = Group I (mild liver impairment), 150 mg b.i.d., n = 4
[2] = Group I (mild liver impairment), 200 mg b.i.d., n = 12
[3] = Group I (mild liver impairment), all patients, n = 16
[4] = Group I (mild liver impairment), n = 16, all grades
[5] = Group I (mild liver impairment), n = 16, grade ≥3
[6] = Group II (moderate liver impairment), 100 mg b.i.d., n = 3
[7] = Group II (moderate liver impairment), 150 mg b.i.d., n = 4
[8] = Group II (moderate liver impairment), 200 mg b.i.d., n = 7

COC(=O)c1ccc2c(c1)NC(=O)/C2=C(\Nc1ccc(N(C)C(=O)CN2CCN(C)CC2)cc1)c1ccccc1 [nintedanib]
4 (25.0): Abdominal pain [4] | Increased AST [4] | Malaise [4]
5 (71.4) n (%): Investigator-defined drug-related AE [8]
4 (33.3) n (%): Serious AEs [2] | Serious AEs: Required hospitalization [2]
4 (100.0) n (%): Any AE [1] | Any AE [7] | Investigator-defined drug-related AE [7]
4 (25.0) n (%): Serious AEs [3] | Serious AEs: Required hospitalization [3]
5 (41.7) n (%): AEs leading to nintedanib dose reduction [2] | Other significant AEs (leading to dose reduction or permanent discontinuation of nintedanib) [2]
16 (100.0) n (%): Any AE [3]
11 (91.7) n (%): Investigator-defined drug-related AE [2]
3 (18.8): Fatigue [4]
1 (25.0) n (%): AEs leading to nintedanib dose reduction [7] | Other significant AEs (leading to dose reduction or permanent discontinuation of nintedanib) [7] | Serious AEs: Fatal [7]
3 (75.0) n (%): Investigator-defined drug-related AE [1]
6 (37.5): Decreased appetite [4] | Vomiting [4]
0 (0.0): Abdominal pain [5] | Ascites [5] | Decreased appetite [5] | Hyperuricemia [5] | Hypoalbuminemia [5] | Increased ALT [5] | Increased AST [5] | Increased blood bilirubin [5] | Malaise [5] | Malignant neoplasm progression [5] | Nausea [5] | Neutropenia [5] | Pyrexia [5] | Vomiting [5]
12 (100.0) n (%): Any AE [2]
1 (33.3) n (%): AEs leading to nintedanib dose reduction [6] | Other significant AEs (leading to dose reduction or permanent discontinuation of nintedanib) [6] | Serious AEs [6] | Serious AEs: Required hospitalization [6]
0 (0.0) n (%): AEs leading to nintedanib discontinuation [1] | AEs leading to nintedanib dose reduction [1] | Other significant AEs (leading to dose reduction or permanent discontinuation of nintedanib) [1] | Serious AEs [1] | Serious AEs: Fatal [1] | Serious AEs: Immediately life-threatening [1] | Serious AEs: Prolonged hospitalization [1] | Serious AEs: Required hospitalization [1] | AEs leading to nintedanib discontinuation [2] | Serious AEs: Fatal [2] | Serious AEs: Immediately life-threatening [2] | Serious AEs: Prolonged hospitalization [2] | AEs leading to nintedanib discontinuation [3] | Serious AEs: Fatal [3] | Serious AEs: Immediately life-threatening [3] | Serious AEs: Prolonged hospitalization [3] | AEs leading to nintedanib discontinuation [6] | Serious AEs: Fatal [6] | Serious AEs: Immediately life-threatening [6] | Serious AEs: Prolonged hospitalization [6] | AEs leading to nintedanib discontinuation [7] | Serious AEs: Immediately life-threatening [7] | Serious AEs: Prolonged hospitalization [7] | AEs leading to nintedanib discontinuation [8]
14 (87.5) n (%): Investigator-defined drug-related AE [3]
1 (6.3): Ascites [4] | Hyperuricemia [4] | Increased ALT [4] | Increased blood bilirubin [4] | Malignant neoplasm progression [4] | Diarrhea [5] | Fatigue [5]
5 (31.3) n (%): AEs leading to nintedanib dose reduction [3] | Other significant AEs (leading to dose reduction or permanent discontinuation of nintedanib) [3]
3 (100.0) n (%): Any AE [6] | Investigator-defined drug-related AE [6]
8 (50.0): Diarrhea [4]
16 (100): Any AE [4]
2 (50.0) n (%): Serious AEs [7] | Serious AEs: Required hospitalization [7]
7 (100.0) n (%): Any AE [8]
7 (43.8): Nausea [4] | Any AE [5]
1 (14.3) n (%): AEs leading to nintedanib dose reduction [8] | Other significant AEs (leading to dose reduction or permanent discontinuation of nintedanib) [8]
2 (12.5): Decreased platelet count [4] | Hypoalbuminemia [4] | Neutropenia [4] | Pyrexia [4] | Decreased platelet count [5]
